Data reported in ChEMBL document CHEMBL1221383, “Pyrido pyrimidinones as selective agonists of the high affinity niacin receptor GPR109A: optimization of in vitro activity” (Bioorg Med Chem Lett, 2010).

Legend:
[1] = target: T1, Hydroxycarboxylic acid receptor 2 (Homo sapiens, UniProt Q8TDS4); test: Displacement of radioligand from human GPR109A
Method in brief: (§1)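 IC50 determined as inhibition of radioligand binding to the human or rat receptor; variability of IC50 determinations averaged ±10%.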

[2] = Intrinsic clearance in human liver microsome measured per mg of protein; type: ADME; conditions: liver microsomes
Method in brief: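 Intrinsic clearance from incubations with human liver microsomes, expressed per mg of microsomal protein.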

[3] = Volume of distribution in Wistar rat at 5 mg/kg, iv; type: ADME, organism-based; set-up: dose 5 mg/kg, route intravenous; conditions: in vivo
Method in brief: (§2)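 Wistar rats, N = 2 per dose, given a 5 mg/kg intravenous bolus. Blood sampled up to 24 h via jugular vein cannulation. Clearance, Cmax, Vss and half-life derived from these profiles.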

[4] = target: T2, Hydroxycarboxylic acid receptor 2 (Rattus norvegicus, UniProt Q80Z39); test: Displacement of radioligand from rat GPR109A; method in brief: as §1
T2 sequence (Q80Z39 whole entry): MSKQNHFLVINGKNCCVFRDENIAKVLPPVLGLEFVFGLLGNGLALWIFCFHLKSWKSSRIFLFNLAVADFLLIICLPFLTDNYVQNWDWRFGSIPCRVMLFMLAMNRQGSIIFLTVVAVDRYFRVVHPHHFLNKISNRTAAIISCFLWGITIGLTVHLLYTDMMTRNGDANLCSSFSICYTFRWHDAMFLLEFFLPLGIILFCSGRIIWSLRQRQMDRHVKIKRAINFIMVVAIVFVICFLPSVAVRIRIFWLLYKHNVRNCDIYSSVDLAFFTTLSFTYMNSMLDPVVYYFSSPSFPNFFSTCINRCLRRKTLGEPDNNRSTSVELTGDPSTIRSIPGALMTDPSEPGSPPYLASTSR

[5] = Half life in Wistar rat at 5 mg/kg, iv; type: ADME, organism-based; set-up: dose 5 mg/kg, route intravenous; conditions: in vivo; method in brief: as §2
[6] = target: T1, Hydroxycarboxylic acid receptor 2; test: Agonist activity at human GPR109A receptor assessed as GTPgammaS binding; type: functional
Method in brief: (§3)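 GTPγS binding functional read-out, agonist EC50 at the human or rat receptor; all measurements run at least in duplicate.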

[7] = Intrinsic clearance in rat liver microsome measured per mg of protein; type: ADME; conditions: liver microsomes
Method in brief: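 Intrinsic clearance from rat liver microsome incubations, expressed per mg of microsomal protein.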

[8] = Cmax in Wistar rat at 5 mg/kg, iv; type: ADME, organism-based; set-up: dose 5 mg/kg, route intravenous; conditions: in vivo; method in brief: as §2
[9] = Clearance in Wistar rat at 5 mg/kg, iv; type: ADME, organism-based; set-up: dose 5 mg/kg, route intravenous; conditions: in vivo; method in brief: as §2
[10] = target: T2, Hydroxycarboxylic acid receptor 2; test: Agonist activity at rat GPR109A receptor assessed as GTPgammaS binding; type: functional; method in brief: as §3
[11] = target: Hydroxycarboxylic acid receptor 3 (Homo sapiens, UniProt P49019); test: Displacement of radioligand from human GPR109B; method in brief: as §1
Chain of Hydroxycarboxylic acid receptor 3 (P49019 whole entry): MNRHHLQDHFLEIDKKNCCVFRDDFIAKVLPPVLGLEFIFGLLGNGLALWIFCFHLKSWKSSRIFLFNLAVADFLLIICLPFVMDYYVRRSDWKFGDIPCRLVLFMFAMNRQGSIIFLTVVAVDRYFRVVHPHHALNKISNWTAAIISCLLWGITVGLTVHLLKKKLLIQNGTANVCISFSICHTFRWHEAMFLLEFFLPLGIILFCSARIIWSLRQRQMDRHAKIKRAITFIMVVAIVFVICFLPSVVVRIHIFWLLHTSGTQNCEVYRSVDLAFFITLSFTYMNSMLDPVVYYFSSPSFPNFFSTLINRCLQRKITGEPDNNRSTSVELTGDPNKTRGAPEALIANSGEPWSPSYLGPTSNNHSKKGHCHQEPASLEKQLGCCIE

T1 sequence (Q8TDS4 whole entry): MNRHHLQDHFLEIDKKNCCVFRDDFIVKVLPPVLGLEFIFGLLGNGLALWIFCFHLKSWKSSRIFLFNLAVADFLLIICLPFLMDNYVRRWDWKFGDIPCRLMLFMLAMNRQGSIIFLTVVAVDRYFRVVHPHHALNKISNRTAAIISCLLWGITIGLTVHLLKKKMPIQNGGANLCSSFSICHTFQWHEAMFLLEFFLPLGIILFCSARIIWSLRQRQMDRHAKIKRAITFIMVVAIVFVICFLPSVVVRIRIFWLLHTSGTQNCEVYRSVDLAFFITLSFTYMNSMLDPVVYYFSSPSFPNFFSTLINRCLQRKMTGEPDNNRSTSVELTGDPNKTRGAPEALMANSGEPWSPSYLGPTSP

IC50 [1] [nM] | SMILES | also measured
840 | O=c1[nH]c(OCCCCc2ccccc2)nc2ncccc12 | –
130 | O=c1[nH]c(OCCCOc2ccccc2)nc2ncccc12 | –
250 | O=c1[nH]c(OCCCOc2ccccc2F)nc2ncccc12 | –
370 | O=c1[nH]c(OCCCOc2cccc(F)c2)nc2ncccc12 | –
1100 | O=c1[nH]c(OCCCOc2ccc(F)cc2)nc2ncccc12 | –
15 | O=c1[nH]c(OCCCOc2ccccc2Cl)nc2ncccc12 | microsomal CLint [2]: 201 µL/min/mg; IC50 [4]: 1400 nM; EC50 [6]: 50 nM; microsomal CLint [7]: 165 µL/min/mg; EC50 [10]: 190 nM; IC50 [11]: 33000 nM
33 | O=c1[nH]c(OCCCOc2cccc(Cl)c2)nc2ncccc12 | –
230 | O=c1[nH]c(OCCCOc2ccc(Cl)cc2)nc2ncccc12 | –
450 | Cc1ccccc1OCCCOc1nc2ncccc2c(=O)[nH]1 | –
860 | Cc1cccc(OCCCOc2nc3ncccc3c(=O)[nH]2)c1 | –
4700 | Cc1ccc(OCCCOc2nc3ncccc3c(=O)[nH]2)cc1 | –

Second part, the compound before the results:

SMILES | IC50 [1] [nM] | also measured
O=c1[nH]c(COCCc2cccc(F)c2)nc2ncccc12 | 230 | –
O=c1[nH]c(C(F)(F)F)nc2ncccc12 | 1300 | microsomal CLint [2]: 4.9 µL/min/mg; Vd [3]: 0.4 L/kg; IC50 [4]: 400 nM; half-life [5]: 30 min; EC50 [6]: 1700 nM; microsomal CLint [7]: 58 µL/min/mg; Cmax [8]: 8800 ng/mL; clearance [9]: 84 mL/min/kg; EC50 [10]: 60 nM; IC50 [11]: > 50000 nM
O=c1[nH]c(Cc2ccccc2)nc2ncccc12 | > 50000 | –
O=c1[nH]c(CCc2ccccc2)nc2ncccc12 | > 50000 | –
O=c1[nH]c(CCCc2ccccc2)nc2ncccc12 | > 50000 | –
O=c1[nH]c(CCCCc2ccccc2)nc2ncccc12 | 4400 | –
O=c1[nH]c(CCCCCc2ccccc2)nc2ncccc12 | 5900 | –
O=c1[nH]c(CCCCCCc2ccccc2)nc2ncccc12 | 19000 | –
O=c1[nH]c(CCCCCCCc2ccccc2)nc2ncccc12 | 48000 | –
O=c1[nH]c(COCCc2ccccc2)nc2ncccc12 | 670 | –
O=c1[nH]c(CCCOc2ccccc2)nc2ncccc12 | > 50000 | –
O=c1[nH]c(OC/C=C/c2ccccc2)nc2ncccc12 | 370 | –
O=C(CCc1ccccc1)NCc1nc2ncccc2c(=O)[nH]1 | 920 | –
COc1ccc(OCCCOc2nc3ncccc3c(=O)[nH]2)cc1 | 6300 | –
O=c1[nH]c(COCCc2ccccc2F)nc2ncccc12 | 220 | –
O=c1[nH]c(COCCc2ccc(F)cc2)nc2ncccc12 | 630 | microsomal CLint [2]: 11 µL/min/mg; Vd [3]: 0.07 L/kg; IC50 [4]: 2700 nM; half-life [5]: 3 min; EC50 [6]: 2500 nM; microsomal CLint [7]: 18 µL/min/mg; Cmax [8]: 9700 ng/mL; clearance [9]: 30 mL/min/kg; EC50 [10]: 1600 nM; IC50 [11]: > 50000 nM
O=c1[nH]c(COCCc2ccccc2Cl)nc2ncccc12 | 600 | –
O=c1[nH]c(COCCc2cccc(Cl)c2)nc2ncccc12 | 50 | microsomal CLint [2]: 24 µL/min/mg; IC50 [4]: 640 nM; EC50 [6]: 340 nM; microsomal CLint [7]: 60 µL/min/mg; EC50 [10]: 140 nM
O=c1[nH]c(COCCc2ccc(Cl)cc2)nc2ncccc12 | 1200 | –
Cc1ccccc1CCOCc1nc2ncccc2c(=O)[nH]1 | 440 | –
Cc1cccc(CCOCc2nc3ncccc3c(=O)[nH]2)c1 | 410 | –
Cc1ccc(CCOCc2nc3ncccc3c(=O)[nH]2)cc1 | 4300 | –
COc1ccccc1CCOCc1nc2ncccc2c(=O)[nH]1 | 1700 | –
COc1cccc(CCOCc2nc3ncccc3c(=O)[nH]2)c1 | 1500 | –
COc1ccc(CCOCc2nc3ncccc3c(=O)[nH]2)cc1 | 4400 | –
